# Assay outcomes deposited in PubChem by Broad Institute.
# An excerpt weighted towards active compounds, which were near 0.61% of everything screened.
# Xi reactivation: activators of inactive X chromosome reactivation, primary screen, imaging, XiGFP fibroblasts, GFP high-content imaging, set 2. XiGFP mouse fibroblasts, % GFP-positive cells imaging, 3 d; cells co-treated with 5-aza-dC sensitizer; scaled so ellipticine positive control = 100%. activation, % at 7.58 µM. actives 0.055% (n = 360,000);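 active = mean normalized replicate activation at least 10% and every replicate at or above 10%; inconclusive = only one of the two criteria met; inactive = mean below 10% and not all replicates reach 10%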;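 also: 0% = median of on-plate neutral control wells and 100% = ellipticine 6 µM median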
#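 Material: XiGFP fibroblasts, SV40-immortalized; Buffer or medium: DMEM containing 5-aza-dC; Compound dosing: single point; Times: 3 days compound exposure.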
# F508del corr: F508del CFTR correction, initial screen, CFBE line, single point; CFBE cells, YFP halide quenching; stimulated with forskolin plus potentiator P3; % fluorescence drop versus neutral controls; activity (quench increase), % at 7.58 µM; actives 0.36% (n = 350,000); AID 720511, 2013;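 active = mean added fluorescence quench of at least 8% versus neutral control, with both replicates also reaching 8%; inconclusive = only one of the mean or replicate conditions met; inactive = mean below 8% and not both replicates reaching 8%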;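 also: cells transiently co-express mutant CFTR-F508del with the halide-sensitive YFP; corrector assay measuring rescue of mutant channel to the surface after 24 h compound exposure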
# E-selectin induc: E-selectin induction in HUVECs, primary screen, imaging, HUVEC, immunofluorescence imaging, single point | normalized: neutral wells 0, TNF-alpha wells 100 | P16581 | activation, % at 7.58 µM | actives 0.37% (n = 260,000) | AID 686992, 2013;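 active = mean E-selectin-positive cell signal at least 10% of the positive control, reached in at least 60% of replicates, without over 20% cell loss; inconclusive = no rule given, readout overlaps actives, possibly toxicity-flagged; inactive = the rest, including those meeting only one limit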
# Target sequence (P16581 whole entry, looked up): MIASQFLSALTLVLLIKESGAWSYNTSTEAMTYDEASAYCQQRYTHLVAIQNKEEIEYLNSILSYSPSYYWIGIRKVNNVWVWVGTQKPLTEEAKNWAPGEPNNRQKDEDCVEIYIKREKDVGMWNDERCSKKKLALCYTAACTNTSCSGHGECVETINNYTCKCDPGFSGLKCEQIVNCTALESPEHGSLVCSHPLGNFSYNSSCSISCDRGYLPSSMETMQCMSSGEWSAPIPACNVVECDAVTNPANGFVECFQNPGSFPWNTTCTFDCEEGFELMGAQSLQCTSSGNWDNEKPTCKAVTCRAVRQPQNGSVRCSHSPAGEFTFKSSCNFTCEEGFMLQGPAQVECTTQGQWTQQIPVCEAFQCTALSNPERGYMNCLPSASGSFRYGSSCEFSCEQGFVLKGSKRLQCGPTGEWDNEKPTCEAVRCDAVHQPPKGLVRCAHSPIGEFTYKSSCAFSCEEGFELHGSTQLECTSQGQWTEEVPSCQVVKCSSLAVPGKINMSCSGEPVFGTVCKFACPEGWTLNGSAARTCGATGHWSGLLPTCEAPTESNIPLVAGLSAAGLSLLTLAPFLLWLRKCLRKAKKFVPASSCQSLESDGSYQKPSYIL
#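 Read-out basis: % PE-positive cells; Test system: HUVEC primary endothelial cells; Technique: immunofluorescence imaging; Dosing: single-point compound dose.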
# Numbers without * were called inactive; ? = inconclusive; nt = no result shown.
SMILES,Xi reactivation,F508del corr,E-selectin induc
CN1C(=O)c2cc(NC(=O)C3CCCC3)ccc2OC[C@H]2O[C@H](CC(=O)NCCc3ccncc3)CC[C@H]21,0.0,0.3,0.2
C[C@@H]1CN([C@@H](C)CO)C(=O)Cc2cc(NC(=O)C3CCCCC3)ccc2O[C@H]1CN(C)Cc1ccc(-c2ccccc2)cc1,0.2,-3.2,-2.5
Cc1ccc(-c2nc(CS(=O)CC(=O)NCCCN3CC(C)CC(C)C3)c(C)o2)cc1 (centres undefined),21.8*,-2.4,-0.1
C=C1SC(Nc2c(C)cc(C)cc2C)=NC12CCCCC2,0.1,10.9*,0.2
NCC[C@H]1CC[C@H](NS(=O)(=O)c2ccc(Cl)cc2)[C@@H](CO)O1,0.2,-1.4,-0.1
CC(C)N1CCc2c(sc(NC(=O)c3ccc([N+](=O)[O-])o3)c2C(N)=O)C1,1.3,15.0*,-0.6
CN(C)C(=O)C[C@H]1C[C@H]2c3cc(NC(=O)CC4CC4)ccc3O[C@H]2[C@@H](CO)O1,0.0,-4.1,-0.2
COc1ccc(OC)c(C2CC(c3ccccc3)=NN2C(=S)Nc2ccccc2)c1 (centres undefined),-0.1,11.5*,0.0
O=C(c1ccccc1)N1C[C@@H]2[C@H](c3ccccc31)[C@H](CO)N2Cc1cocn1,0.2,-0.1,0.1
COc1ccc(NC(=O)c2cc(C3CC3)on2)c(OC)c1,0.3,8.2*,2.8
COc1cc(OC)cc(C(=O)N[C@H](C(=O)OCC(=O)Nc2ccc(OC)c(OC)c2)C(C)C)c1,0.0,0.6,nt
Cc1c(C(=O)N2CCN(S(=O)(=O)c3cc(F)ccc3F)CC2)oc2ccccc12,0.4,-1.0,343.4*
CC(=O)NC(Cc1c[nH]c2ccccc12)C(=O)NCCc1ccccn1 (centres undefined),0.3,0.9,45.7*
COc1cccc(CNC(=O)C[C@H]2CC[C@H]3[C@@H](COc4ccc(NC(C)=O)cc4C(=O)N3C)O2)c1,0.3,2.4,-0.1
COc1cccc(NC(=O)N(C)C[C@H]2Oc3ncc(C4=CCCCC4)cc3C(=O)N([C@@H](C)CO)C[C@H]2C)c1,0.0,-0.2,-0.1
N#CC(C#N)=C1C=CC=CN1/C(=C\c1ccco1)C(=O)c1ccc(-c2ccccc2)cc1,15.1*,nt,nt
CC(=O)N(C)C[C@@H]1Oc2cc(C#Cc3ccc(F)cc3)ccc2S(=O)(=O)N([C@@H](C)CO)C[C@@H]1C,0.7,5.4,0.0
C[C@H]1CN([C@@H](C)CO)C(=O)c2cccc(NC(=O)CCCCCC(=O)Nc3ccccc3N)c2O[C@@H]1CN(C)C(=O)Nc1ccc2c(c1)OCO2,-0.9,0.2,-0.1
CN(C)CCCNC(=O)[C@@H]1[C@@H](CO)[C@@H]2Cn3c(cccc3=O)[C@H]1N2CC1CC1,0.7,nt,0.2
C/C=C/c1cnc2c(c1)C(=O)N([C@H](C)CO)C[C@H](C)[C@@H](CN(C)Cc1cncnc1)O2,-0.4,-2.2,0.1
CN(C)c1cccc(C(=O)NCc2ccc3c(c2)OCO3)c1,0.4,2.0,29.1*
COc1ccc(N(C)S(=O)(=O)c2cccc(C(=O)NCC3CCCCC3)c2)cc1,0.5,8.7*,?
CCOCCCNC(=O)C(c1ccc(Cl)cc1)N(Cc1cccs1)C(=O)c1ccccn1 (centres undefined),-0.1,2.6,nt
CCN1CCc2c(sc(NC(=O)CN3C(=O)c4ccccc4C3=O)c2C(N)=O)C1,0.0,-3.3,nt
COc1ccc2oc(C(=O)N3CCN(c4ncccn4)CC3)c(C)c2c1,0.4,-0.8,nt
SMILES,Xi reactivation,F508del corr,E-selectin induc
COc1cccc(CCC(=O)N2CCC(n3nccc3NC(=O)CC(C)C)CC2)c1,0.0,0.7,39.2*
COc1ccc(C(=O)CC(C#N)c2ccc3c(c2)OCO3)cc1OC (centres undefined),0.0,-0.2,-0.5
C[C@H]1CN([C@@H](C)CO)C(=O)CCCn2nncc2CO[C@H]1CN(C)C(=O)Nc1ccc2c(c1)OCCO2,0.3,1.2,0.1
C[C@H](CO)N1C[C@H](C)[C@H](CN(C)C(=O)NC2CCCCC2)Oc2ccc(NS(=O)(=O)c3cccs3)cc2C1=O,-1.1,0.1,nt
CC(C)NC(=O)N[C@@H]1CC[C@@H](CCN)O[C@H]1CO,-0.2,0.3,-0.5
CC(C)C[C@H](NC(=O)c1nc[nH]c1C(=O)N1CCN(C(=O)OC(C)(C)C)CC1)C(=O)OC(C)(C)C,0.0,12.3*,-0.3
COc1ccc(C(C#N)CC(=O)c2ccc3c(c2)OCO3)cc1OC (centres undefined),-0.1,14.1*,0.1
CCc1ccccc1N(C)S(=O)(=O)c1ccc(-c2cc(C)no2)s1,0.3,8.2*,0.1
C[C@H](CO)N1C[C@H](C)[C@@H](CN(C)C(=O)Nc2ccc(C(F)(F)F)cc2)OCCCC[C@H](C)Oc2ccc(NC(=O)Nc3ccc(F)cc3)cc2C1=O,0.1,9.3*,0.9
C[C@H]1CN([C@@H](C)CO)S(=O)(=O)c2ccc(C#Cc3ccncc3)cc2O[C@H]1CN(C)C(=O)C1CCCCC1,-0.6,-0.4,0.5
COc1ccc(-c2cc(=O)c3c(O)cc(O)cc3o2)cc1,0.2,9.8*,0.9
CC(C)NC(=O)Nc1cccc2c1O[C@@H](CN(C)C(=O)Nc1ccccc1)[C@@H](C)CN([C@H](C)CO)C2=O,0.0,0.2,-0.1
CCCNC(=O)N(C)C[C@H]1Oc2ncc(-c3ccc(C(=O)N(C)C)cc3)cc2C(=O)N([C@H](C)CO)C[C@H]1C,1.2,0.1,0.0
CN(C)C(=O)C[C@H]1C[C@@H]2c3cc(NC(=O)c4cccnc4)ccc3O[C@@H]2[C@@H](CO)O1,0.0,0.6,-0.1
Cc1ccc(S(=O)(=O)N(Cc2cc3ccc(C)cc3[nH]c2=O)c2ccccc2)cc1,0.1,0.1,nt
CC(=O)c1cccc(NC(=O)C2=CC(c3ccco3)=NS(=O)(=O)N2C)c1,0.3,3.2,nt
N#C[C@@H]1N[C@@H](CO)[C@@H]1c1ccccc1,0.0,-2.4,0.1
CCOc1ccc(NC(=O)c2ccccc2NC(=O)CN2CCCCCC2)cc1,0.0,-1.0,0.0
COCCNC(=O)C[C@H]1C[C@@H]2c3cc(N(C)C)ccc3O[C@@H]2[C@@H](CO)O1,0.0,1.8,-0.1
COCC(=O)Nc1ccc2c(c1)OC[C@H](C)N(C(C)=O)C[C@@H](C)[C@H](OC)CN(C)C2=O,0.3,nt,0.0
COc1ccc2c3c([nH]c2c1)[C@H](CO)N(S(=O)(=O)c1ccc(C)cc1)CC31CCN(Cc2nccs2)CC1,0.0,-3.9,0.0
C/C(=N\NC(=O)c1c(Cl)c(C)nn1C)c1ccc(NC(=O)C2CCC2)cc1,0.0,10.9*,-1.0
CC(=O)c1ccc(Nc2cc(C)nc3c(C)cc(C)cc23)cc1,0.1,16.6*,nt
CCCNC(=O)N1[C@H](CO)[C@@H](c2ccc(C3=CCCC3)cc2)[C@H]1CNC(C)=O,0.0,2.9,0.0
CC(Nc1nc(-c2ccc3c(c2)NC(=O)CO3)cs1)c1ccccc1 (centres undefined),0.0,nt,nt
CCN1/C(=C/C(C)=C/c2sc3ccccc3[n+]2CC)Sc2ccccc21,3.6,-12.6,155.3*
